Experimental data as given in ChEMBL document CHEMBL1165965, “Synthesis and structure-activity relationships of 1,2,3,4-tetrahydropyrido[2,3-b]pyrazines as potent and selective inhibitors of the anaplastic lymphoma kinase” (Bioorg Med Chem, 2010).

Assays:
[1] = test system: Proto-oncogene tyrosine-protein kinase receptor Ret (Homo sapiens), P07949 [V804L]; assay: Inhibition of RET V804L mutant at 1 uM
[2] = target: SRSF protein kinase 3 (Homo sapiens) (UniProt Q9UPE1); assay: Inhibition of SRPK3 at 1 uM
[3] = target: 5'-AMP-activated protein kinase catalytic subunit alpha-1 (Homo sapiens) (UniProt Q13131); assay: Inhibition of AMPK-alpha1 at 1 uM
Outline: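 Ambit KINOMEscan screen at a single concentration across a 250–400 kinase panel, recorded as percent inhibition. Selectivity was expressed as S(90), the fraction of kinases inhibited >90%.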

[4] = target: T1, Serine/threonine-protein kinase NLK (Homo sapiens) (UniProt Q9UBE8); assay: Inhibition of NLK at 1 uM
T1 sequence (whole entry): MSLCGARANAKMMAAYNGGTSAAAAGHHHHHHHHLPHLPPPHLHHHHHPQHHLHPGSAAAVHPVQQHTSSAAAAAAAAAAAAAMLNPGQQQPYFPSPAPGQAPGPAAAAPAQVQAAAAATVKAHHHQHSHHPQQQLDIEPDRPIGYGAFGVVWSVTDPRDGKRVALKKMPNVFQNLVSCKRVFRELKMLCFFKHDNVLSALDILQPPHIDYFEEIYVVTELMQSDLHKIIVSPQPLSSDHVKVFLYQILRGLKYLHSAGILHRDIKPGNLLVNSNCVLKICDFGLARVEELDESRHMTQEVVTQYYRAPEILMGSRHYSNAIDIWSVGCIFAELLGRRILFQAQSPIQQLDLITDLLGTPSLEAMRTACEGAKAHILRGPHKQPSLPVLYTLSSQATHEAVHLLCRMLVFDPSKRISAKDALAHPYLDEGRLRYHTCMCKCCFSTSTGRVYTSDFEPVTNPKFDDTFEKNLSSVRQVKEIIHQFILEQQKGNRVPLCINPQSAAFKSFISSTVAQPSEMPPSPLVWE

[5] = target: T2, Tyrosine-protein kinase ITK/TSK (Homo sapiens) (UniProt Q08881); assay: Inhibition of ITK at 1 uM
T2 sequence (whole entry): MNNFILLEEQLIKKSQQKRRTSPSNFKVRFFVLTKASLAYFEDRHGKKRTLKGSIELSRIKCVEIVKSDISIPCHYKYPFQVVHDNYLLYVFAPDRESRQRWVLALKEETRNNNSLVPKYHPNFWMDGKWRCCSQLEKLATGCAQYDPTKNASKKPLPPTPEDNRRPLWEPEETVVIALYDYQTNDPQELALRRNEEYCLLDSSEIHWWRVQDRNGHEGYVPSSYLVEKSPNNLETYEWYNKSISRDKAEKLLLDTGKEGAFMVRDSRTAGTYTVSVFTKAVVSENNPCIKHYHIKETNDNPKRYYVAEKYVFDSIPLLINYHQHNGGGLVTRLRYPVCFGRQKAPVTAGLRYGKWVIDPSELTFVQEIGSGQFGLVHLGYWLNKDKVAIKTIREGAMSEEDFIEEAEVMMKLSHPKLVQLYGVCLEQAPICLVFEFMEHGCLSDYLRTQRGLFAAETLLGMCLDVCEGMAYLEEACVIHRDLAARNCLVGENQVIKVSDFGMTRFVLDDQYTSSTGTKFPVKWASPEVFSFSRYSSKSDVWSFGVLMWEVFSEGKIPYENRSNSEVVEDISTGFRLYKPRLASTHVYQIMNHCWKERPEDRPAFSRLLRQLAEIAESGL
Outline: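 Single-concentration screen on the Ambit KINOMEscan platform, run against a panel of 250–400 kinases. Per-kinase inhibition was also summarized as S(90), the fraction of kinases inhibited by more than 90%.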

[6] = target: Homeodomain-interacting protein kinase 3 (Homo sapiens) (UniProt Q9H422); assay: Inhibition of HIPK3 at 1 uM
[7] = target: T3, Serine/threonine-protein kinase ULK2 (Homo sapiens) (UniProt Q8IYT8); assay: Inhibition of ULK2 at 1 uM
T3 sequence (whole entry): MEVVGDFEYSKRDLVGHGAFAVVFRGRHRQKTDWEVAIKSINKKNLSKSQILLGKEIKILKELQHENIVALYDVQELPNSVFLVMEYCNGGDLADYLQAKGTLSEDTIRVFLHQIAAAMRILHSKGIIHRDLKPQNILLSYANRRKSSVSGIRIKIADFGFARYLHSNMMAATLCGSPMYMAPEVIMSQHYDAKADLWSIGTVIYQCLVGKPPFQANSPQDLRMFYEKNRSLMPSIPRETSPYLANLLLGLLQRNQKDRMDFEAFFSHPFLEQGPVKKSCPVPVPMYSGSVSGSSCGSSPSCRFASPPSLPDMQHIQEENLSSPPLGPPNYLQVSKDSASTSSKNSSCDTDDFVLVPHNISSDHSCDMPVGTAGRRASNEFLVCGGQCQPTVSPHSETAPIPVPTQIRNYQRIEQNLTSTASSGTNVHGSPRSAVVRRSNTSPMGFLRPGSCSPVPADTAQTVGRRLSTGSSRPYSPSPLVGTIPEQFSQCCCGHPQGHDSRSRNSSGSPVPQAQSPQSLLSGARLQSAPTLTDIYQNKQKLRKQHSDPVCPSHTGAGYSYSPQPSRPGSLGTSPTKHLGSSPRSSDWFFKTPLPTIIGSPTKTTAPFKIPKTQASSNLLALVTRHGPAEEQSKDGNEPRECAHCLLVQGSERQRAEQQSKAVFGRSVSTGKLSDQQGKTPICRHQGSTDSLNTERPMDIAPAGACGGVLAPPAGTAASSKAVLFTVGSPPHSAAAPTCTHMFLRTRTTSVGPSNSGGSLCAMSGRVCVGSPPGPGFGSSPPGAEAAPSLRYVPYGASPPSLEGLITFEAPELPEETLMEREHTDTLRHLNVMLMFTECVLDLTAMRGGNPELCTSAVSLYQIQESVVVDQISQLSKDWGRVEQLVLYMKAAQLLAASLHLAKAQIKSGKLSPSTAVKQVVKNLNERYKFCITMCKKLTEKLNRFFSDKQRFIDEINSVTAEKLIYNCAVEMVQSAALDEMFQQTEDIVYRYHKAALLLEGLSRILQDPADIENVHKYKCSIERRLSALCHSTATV

[8] = target: cAMP-dependent protein kinase catalytic subunit alpha (Homo sapiens) (UniProt P17612); assay: Inhibition of PKAC-alpha at 1 uM

Homeodomain-interacting protein kinase 3 (Homo sapiens), sequence (Q9H422 whole entry, looked up): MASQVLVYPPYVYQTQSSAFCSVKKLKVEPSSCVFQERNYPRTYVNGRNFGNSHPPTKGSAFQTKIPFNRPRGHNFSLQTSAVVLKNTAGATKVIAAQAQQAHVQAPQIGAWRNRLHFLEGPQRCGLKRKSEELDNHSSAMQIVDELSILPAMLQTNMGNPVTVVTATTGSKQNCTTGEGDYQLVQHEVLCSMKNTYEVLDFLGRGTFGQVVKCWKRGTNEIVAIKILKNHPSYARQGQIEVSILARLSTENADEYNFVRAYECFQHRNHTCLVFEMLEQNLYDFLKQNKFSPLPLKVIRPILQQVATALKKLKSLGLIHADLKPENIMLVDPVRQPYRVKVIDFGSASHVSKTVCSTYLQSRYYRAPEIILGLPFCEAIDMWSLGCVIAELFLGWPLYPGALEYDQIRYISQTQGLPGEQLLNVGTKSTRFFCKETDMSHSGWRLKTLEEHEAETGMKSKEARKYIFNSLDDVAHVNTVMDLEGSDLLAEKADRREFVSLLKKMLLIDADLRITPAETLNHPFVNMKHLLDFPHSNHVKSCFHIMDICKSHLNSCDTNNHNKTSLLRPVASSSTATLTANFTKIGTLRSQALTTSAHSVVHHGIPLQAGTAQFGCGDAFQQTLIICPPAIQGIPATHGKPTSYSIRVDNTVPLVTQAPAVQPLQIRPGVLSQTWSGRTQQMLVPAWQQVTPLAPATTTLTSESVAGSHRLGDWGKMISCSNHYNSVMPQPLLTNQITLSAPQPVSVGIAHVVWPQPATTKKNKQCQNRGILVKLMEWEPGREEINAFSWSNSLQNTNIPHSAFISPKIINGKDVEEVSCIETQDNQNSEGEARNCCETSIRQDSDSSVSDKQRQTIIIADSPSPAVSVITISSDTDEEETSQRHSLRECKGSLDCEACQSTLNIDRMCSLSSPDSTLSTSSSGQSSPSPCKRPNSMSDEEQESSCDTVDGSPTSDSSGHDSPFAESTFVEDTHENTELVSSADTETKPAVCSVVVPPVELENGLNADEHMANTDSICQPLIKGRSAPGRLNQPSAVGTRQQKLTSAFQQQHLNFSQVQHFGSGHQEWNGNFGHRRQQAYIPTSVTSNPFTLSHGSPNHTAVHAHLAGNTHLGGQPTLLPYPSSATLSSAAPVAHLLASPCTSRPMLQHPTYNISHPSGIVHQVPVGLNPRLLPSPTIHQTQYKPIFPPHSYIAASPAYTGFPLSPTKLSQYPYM
5'-AMP-activated protein kinase catalytic subunit alpha-1 (Homo sapiens), sequence (Q13131 whole entry, looked up): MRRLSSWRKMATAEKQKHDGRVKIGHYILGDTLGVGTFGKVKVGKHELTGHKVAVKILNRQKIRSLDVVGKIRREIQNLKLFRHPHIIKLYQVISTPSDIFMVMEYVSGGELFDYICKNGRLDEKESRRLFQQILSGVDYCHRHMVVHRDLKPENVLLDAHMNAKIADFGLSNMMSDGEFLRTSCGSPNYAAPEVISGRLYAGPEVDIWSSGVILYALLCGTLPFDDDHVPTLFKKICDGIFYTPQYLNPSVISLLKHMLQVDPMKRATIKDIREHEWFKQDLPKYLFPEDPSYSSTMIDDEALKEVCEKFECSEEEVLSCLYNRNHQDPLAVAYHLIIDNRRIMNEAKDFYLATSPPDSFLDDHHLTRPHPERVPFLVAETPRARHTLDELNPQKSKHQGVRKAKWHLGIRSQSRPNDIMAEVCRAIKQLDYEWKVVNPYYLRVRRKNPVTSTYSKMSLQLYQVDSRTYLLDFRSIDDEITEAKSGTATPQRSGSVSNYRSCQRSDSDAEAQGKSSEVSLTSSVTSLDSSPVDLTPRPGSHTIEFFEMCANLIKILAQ
Proto-oncogene tyrosine-protein kinase receptor Ret (Homo sapiens), P07949 [V804L], sequence (P07949 whole entry V804L): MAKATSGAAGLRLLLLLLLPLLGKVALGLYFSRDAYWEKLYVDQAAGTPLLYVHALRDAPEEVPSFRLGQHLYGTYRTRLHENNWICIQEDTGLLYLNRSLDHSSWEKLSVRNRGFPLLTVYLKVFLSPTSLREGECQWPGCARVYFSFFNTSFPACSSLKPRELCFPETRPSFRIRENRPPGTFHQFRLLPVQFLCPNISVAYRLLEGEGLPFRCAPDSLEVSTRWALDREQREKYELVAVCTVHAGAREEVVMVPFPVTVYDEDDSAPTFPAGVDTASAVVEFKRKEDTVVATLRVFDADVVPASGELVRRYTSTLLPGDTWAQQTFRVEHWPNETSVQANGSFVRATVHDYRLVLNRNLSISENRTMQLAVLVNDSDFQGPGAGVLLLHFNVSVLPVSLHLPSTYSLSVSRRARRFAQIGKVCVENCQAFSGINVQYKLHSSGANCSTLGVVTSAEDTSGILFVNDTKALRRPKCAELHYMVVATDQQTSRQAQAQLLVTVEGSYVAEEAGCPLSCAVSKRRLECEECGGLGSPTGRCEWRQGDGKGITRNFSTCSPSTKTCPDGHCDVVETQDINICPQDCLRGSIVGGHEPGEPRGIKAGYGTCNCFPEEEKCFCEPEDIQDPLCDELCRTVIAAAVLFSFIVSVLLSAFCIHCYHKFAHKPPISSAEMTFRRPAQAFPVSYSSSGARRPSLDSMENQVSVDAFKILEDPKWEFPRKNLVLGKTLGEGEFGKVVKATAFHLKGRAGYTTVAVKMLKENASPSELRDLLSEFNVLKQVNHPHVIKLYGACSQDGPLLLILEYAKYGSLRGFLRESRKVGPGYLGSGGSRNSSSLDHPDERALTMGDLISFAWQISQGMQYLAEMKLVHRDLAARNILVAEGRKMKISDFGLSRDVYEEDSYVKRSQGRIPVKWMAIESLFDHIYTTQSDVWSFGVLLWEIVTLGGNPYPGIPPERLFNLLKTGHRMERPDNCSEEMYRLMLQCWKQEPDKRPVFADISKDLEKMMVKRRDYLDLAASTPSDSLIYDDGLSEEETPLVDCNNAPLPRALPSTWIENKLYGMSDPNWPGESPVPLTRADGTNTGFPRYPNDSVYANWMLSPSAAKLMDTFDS
SRSF protein kinase 3 (Homo sapiens), sequence (Q9UPE1 whole entry): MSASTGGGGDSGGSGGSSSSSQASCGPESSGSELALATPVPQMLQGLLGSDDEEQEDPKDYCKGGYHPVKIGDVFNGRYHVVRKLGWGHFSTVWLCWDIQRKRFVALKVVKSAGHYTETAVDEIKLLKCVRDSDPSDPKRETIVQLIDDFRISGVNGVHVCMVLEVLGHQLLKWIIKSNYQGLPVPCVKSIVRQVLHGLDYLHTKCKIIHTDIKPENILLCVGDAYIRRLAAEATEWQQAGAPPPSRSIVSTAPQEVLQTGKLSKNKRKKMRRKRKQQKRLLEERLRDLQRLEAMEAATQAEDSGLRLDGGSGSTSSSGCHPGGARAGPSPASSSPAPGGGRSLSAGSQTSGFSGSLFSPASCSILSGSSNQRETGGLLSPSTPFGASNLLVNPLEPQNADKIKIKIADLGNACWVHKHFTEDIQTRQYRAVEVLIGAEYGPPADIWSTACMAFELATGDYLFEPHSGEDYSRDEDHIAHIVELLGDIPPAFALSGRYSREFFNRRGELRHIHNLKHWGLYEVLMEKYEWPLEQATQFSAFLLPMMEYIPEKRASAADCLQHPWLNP

inhibition [1] [%] | inhibition [2] [%] | inhibition [3] [%] | inhibition [4] [%] | inhibition [5] [%] | inhibition [6] [%] | inhibition [7] [%] | inhibition [8] [%] | Compound
< 50 | < 50 | < 50 | < 50 | < 50 | < 50 | < 50 | – | CN1CCN(c2ccc(-c3cnc4c(c3)N(Cc3cc(Cl)ccc3C(F)(F)F)CCN4)cn2)CC1
89 | < 50 | 66 | < 50 | < 50 | < 50 | 78 | < 50 | FC(F)(F)c1ccc(Cl)cc1CN1CCNc2ncc(-c3ccnc(N4CCNCC4)c3)cc21
< 50 | < 50 | < 50 | < 50 | < 50 | < 50 | < 50 | < 50 | CN1CCN(c2ccc(-c3cnc4c(c3)N(Cc3cc(F)ccc3F)CCN4)cn2)CC1
– | – | < 50 | < 50 | < 50 | – | – | < 50 | O=C(c1ccc(-c2cnc3c(c2)N(Cc2cc(Cl)ccc2C(F)(F)F)CCN3)cc1)N1CCCCC1

Continued, compound first:

Compound | inhibition [1] [%] | inhibition [2] [%] | inhibition [3] [%] | inhibition [4] [%] | inhibition [5] [%] | inhibition [6] [%] | inhibition [7] [%] | inhibition [8] [%]
O=C(O)c1ccc(-c2cnc3c(c2)N(Cc2cc(Cl)ccc2C(F)(F)F)CCN3)cc1 | – | – | < 50 | < 50 | < 50 | – | – | < 50
O=C(c1ccc(-c2cnc3c(c2)N(Cc2cc(Cl)ccc2C(F)(F)F)CCN3)cc1)N1CCC(N2CCCC2)CC1 | – | – | < 50 | < 50 | < 50 | – | – | < 50
COC1CCN(C(=O)c2ccc(-c3cnc4c(c3)N(Cc3cc(Cl)ccc3C(F)(F)F)CCN4)cc2)CC1 | – | – | < 50 | < 50 | < 50 | – | – | < 50
CC(=O)N1CCN(c2cc(-c3cnc4c(c3)N(Cc3cc(Cl)ccc3C(F)(F)F)CCN4)ccn2)CC1 | < 50 | < 50 | < 50 | < 50 | < 50 | < 50 | < 50 | < 50
CN1CCN(c2ccc(-c3cnc4c(c3)N(Cc3c(F)ccc(F)c3Cl)CCN4)cn2)CC1 | < 50 | < 50 | < 50 | < 50 | < 50 | < 50 | < 50 | –
CN1CCN(c2ccc(-c3cnc4c(c3)N(Cc3cc(Cl)ccc3Cl)CCN4)cn2)CC1 | < 50 | < 50 | < 50 | < 50 | < 50 | < 50 | < 50 | < 50
